# Sampled rows, rich in hits. Any-hit rate of the full collection: about 10%.
# PMI act = increases human mannose-6-phosphate isomerase activity | P34949 | purified human PMI, coupled resazurin fluorescence, 20 min; stronger effect = higher value; 1 = vehicle control, 0 substrate-free wells | activation factor at 20 µM | 0.005% of 190,000 active | AID 1214;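 active = activation factor of 2 or more at 20 µM, relative to plate controls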
# Target sequence (P34949 whole entry, looked up): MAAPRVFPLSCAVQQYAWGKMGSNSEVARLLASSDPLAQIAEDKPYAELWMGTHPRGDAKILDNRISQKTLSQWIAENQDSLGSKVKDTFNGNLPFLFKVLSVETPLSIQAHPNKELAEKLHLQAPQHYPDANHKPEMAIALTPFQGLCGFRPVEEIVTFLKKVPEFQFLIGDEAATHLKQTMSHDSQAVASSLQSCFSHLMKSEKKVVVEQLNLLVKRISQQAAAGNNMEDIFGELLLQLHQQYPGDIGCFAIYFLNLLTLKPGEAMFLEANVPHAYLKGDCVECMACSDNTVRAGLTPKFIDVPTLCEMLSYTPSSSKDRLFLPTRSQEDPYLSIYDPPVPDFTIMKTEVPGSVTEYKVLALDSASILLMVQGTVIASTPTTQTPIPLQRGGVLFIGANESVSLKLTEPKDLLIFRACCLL
# PMI act satM6P = activators of human phosphomannose isomerase at near-saturating mannose 6-phosphate | P34949 | coupled PMI enzyme assay, resazurin fluorescence, 20 min; stronger effect = higher value; 1 = untreated enzyme, 0 = substrate-free blank | activation factor at 20 µM | 0.34% of 190,000 active | AID 1216;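 active = activation factor of 2 or more at 20 µM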
#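 Test system: human phosphomannose isomerase with PGI, G6PDH, diaphorase coupling enzymes / Doses: 20 µM compound, 1% DMSO / Times: enzyme reaction with compound 20 min at room temperature / Measured by: Diaphorase-driven resazurin-to-resorufin fluorescence, excitation 544, emission 590 nm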
# Lmaj promast = Leishmania major promastigote growth inhibition; inhibition, % at 10 µM; Leishmania major promastigotes, resazurin fluorescence viability; 9% of 200,000 active; in the data active = inhibition above about 50%;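 also: promastigotes grown with compound for 44 hours at 28 °C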
# Diaph act CS = diaphorase activation or chemical reduction counter-screen; Diaphorase/resazurin coupled assay, resorufin fluorescence, 16 min; stronger effect = higher value; 1 = vehicle wells, 0 = NADH-free wells; AID 1229; 0.005% of 190,000 active; activation factor at 20 µM;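 active = diaphorase activity raised at least twofold by the compound at 20 µM; inactive = activation factor below 2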
#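 Test system: Clostridium kluyveri diaphorase, purified enzyme; input: enzyme 0.07 U/mL final; buffer or medium: 50 mM HEPES pH 7.4 with 4.542 mM MgCl2, 0.005% Tween 20; also added: 0.114 mM NADH and 0.1 mM resazurin, final amounts; schedule: 16 min enzyme reaction, ambient temperature; technique: fluorescence of resorufin, 544 nm excitation, 590 nm emission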
# WT yeast gro inh = growth inhibition of WT yeast, mitochondrial fusion screen; mitochondrial fusion phenotypic screen, WT strain; inhibition, % at 10 µM; 2.1% of 190,000 active; AID 1362; in the data active = inhibition above about 58%; tested in S. cerevisiae
# * = called active by the depositor; / = not tested or not shown.
SMILES,PMI act,PMI act satM6P,Lmaj promast,Diaph act CS,WT yeast gro inh
COC(=O)c1ccc(NC(=O)CSc2nc3ccc(N4C(=O)C5C6C=CC(C6)C5C4=O)cc3s2)cc1 (stereo not given),0.9,1,6,0.8,7
COc1cc(Br)cc(CN2CCN(C)CC2)c1O,0.9,1,76*,0.9,6
O=C1C(=O)c2ccccc2-c2ccccc21,0.7,1,100*,0.8,97*
Cc1ccc(C(=O)C2CN3CCC2CC3)cc1 (stereo not given),0.9,1,74*,0.9,-20
CCOC(=O)C1(CCc2ccccc2)CCN(Cc2cccc3c2OCO3)CC1,0.8,0.9,79*,0.9,39
CN1CC2([N+](=O)[O-])CC=C(Cl)C([N+](=O)[O-])(C1)C2 (stereo not given),1,1,-8,1,-1
Cc1ccc2c(c1)C1CN(C)CCC1N2C(=O)c1cn(-c2ccccc2)nc1-c1ccccc1 (stereo not given),1,1,53*,0.9,86*
CCCCn1c(=O)c(C(=O)Nc2ccccc2S(N)(=O)=O)c(O)c2ccccc21,1,1,-6,0.7,67*
O=[N+]([O-])[N-][n+]1cnn(Cc2ccc(Cl)cc2)c1,1.1,1,2,1,-13
O=C1NC(=O)C(CCc2ccccn2)(Cc2ccc3c(c2)OCO3)C(=O)N1CCc1ccccc1 (stereo not given),0.8,0.9,98*,0.9,4
CCN(CC)CCN=Cc1c(O)n(C2CCCCCC2)c(=O)[nH]c1=O,1,1,0,0.9,-1
C=CCn1c(=O)c(C=Nc2cccnc2Cl)c(O)n(CCCC)c1=O,1.2,1,-4,0.8,-1
CCC(=NCCCN(CC)CC)c1c(O)n(C2CCCCC2)c(=O)[nH]c1=O,1,1,92*,0.9,-2
COc1ccc(Cn2c(N)c(C(=O)NCc3ccco3)c3nc4ccccc4nc32)cc1OC,0.9,0.6,59*,0.7,-4
COc1cccc(OCC(=O)N2CCN(C)CC2)c1,1,0.9,-7,1,10
CC(=NCCCO)c1c(O)n(Cc2ccccc2)c(=O)[nH]c1=O,1,1.1,1,1,-14
CN1C(=O)/C(=C\c2ccc(N3CCCCC3)o2)C(=O)NC1=S,0.9,0.9,7,0.9,15
CCCCn1c(O)c(/C=N/N2CCCCC2c2cccnc2)c(=O)[nH]c1=S (stereo not given),0.9,1,4,0.9,-7
O=C1/C(=C/c2cc3c(cc2Cl)OCO3)N2CCC1CC2,0.9,0.5,92*,0.7,-9
CCC(C)N1C(=O)/C(=C\c2ccc(N3CCCCCC3)cc2)C(=O)NC1=S (stereo not given),1,1.3,93*,0.8,47
CC(C)N1CCN(Cc2cccc3c2OCO3)CC1CCO (stereo not given),1,1,-3,1,4
CNC(=O)OCc1n(C)cc[n+]1C,0.8,0.8,6,0.9,-9
O=C(CN1CCCC1)Nc1ccc(Cl)cc1C(=O)c1ccccc1,1.1,1,9,0.9,-11
CC(C)NCC(O)c1ccc(C2CCCC2)cc1 (stereo not given),1.1,1,92*,1,-18
O=[N+]([O-])c1ccc(N2CCCC2)c(F)c1Br,1,0.9,36,0.8,1
SMILES,PMI act,PMI act satM6P,Lmaj promast,Diaph act CS,WT yeast gro inh
CC(=O)N(C1=NCCCS1)c1ccccc1Cl,1,1,69*,1.1,-6
CCCNc1nc(OC)nc(N2CC3CC(C2)c2cccc(=O)n2C3)n1 (stereo not given),1.1,1.1,-4,1,9
CC(Cc1ccccc1Sc1ccc(O)cc1)N(C)C (stereo not given),1.1,1.1,101*,1,8
CN(C)c1cccc2c(C#N)ccc(N(C)C)c12,0.2,0.2,17,0.3,6
COc1ccn(C)c(=O)c1C#N,1,1,-17,1,-5
Cc1nn(Cc2ccccc2)c(C)c1C=C1C(=O)NC(=S)NC1=O,1.6,2.2*,60*,0.8,-12
CCN(CC)P(=O)(c1nccn1C)N(CC)CC,1.1,1,-2,1,8
O=c1[nH]c(=S)n(-c2ccccc2)c(O)c1/C=N/N1CCOCC1,0.9,1,4,0.9,-13
CCN1CCN(c2cc(N3CCCC3)c([N+](=O)[O-])cc2F)CC1,0.8,0.7,99*,0.9,18
Cc1ccsc1C(=O)C1CCCN(CCO)C1 (stereo not given),0.9,0.9,-3,1.1,7
Cc1cccc(OP(=O)(NCc2ccccc2)Oc2cccc(C)c2)c1,0.9,0.9,8,0.8,69*
COc1ccc(O)c(CN2CCCC(C(=O)c3ccccc3SC)C2)c1 (stereo not given),0.9,0.8,10,0.8,-14
Cc1c(NP(=O)(C(C)(C)C)C(C)(C)C)c(=O)n(-c2ccccc2)n1C,0.9,1,-5,0.9,10
Cc1oc2ccc(OC(=O)N(C)C)cc2c1C(=O)OC(C)C,0.8,0.8,7,0.8,75*
CCCc1[nH]nc2c1C1(C(=O)N(CC(N)=O)c3ccccc31)C(C(=O)OC)=C(N)O2 (stereo not given),1,0.9,-5,0.8,7
COP(=O)(OC)C(NC(C)=O)C(Cl)(Cl)Cl (stereo not given),1.2,1.2,-6,1,-1
COCCOC(=O)C1=C(N)OC(C)=C(C(=O)OC)C12C(=O)Nc1ccccc12 (stereo not given),0.9,0.9,-5,0.9,8
CCCCC1C(=O)NC(=S)NC1=O,1.6,2*,-7,0.9,-9
COc1ccc(OCC(=O)N2CCN(CC3CC4C=CC3C4)CC2)cc1 (stereo not given),0.9,0.9,87*,0.8,3
C=C1C[C@@H]2[C@H](CC[C@]3(C)C(=O)CC[C@@H]23)[C@@]2(C)C=CC(=O)C=C12,1,1.1,/,1,13
COc1cccc(C(=O)C2CCCN(C3CCOCC3)C2)c1 (stereo not given),1,1,88*,0.8,-15
O=C(CNC(=O)c1cccc(Cl)c1)Nc1ccc(Br)cc1C(=O)c1ccccc1,0.8,0.9,59*,0.9,28
CN1CCN(C(=O)COc2ccc(Oc3ccccc3)cc2)CC1,0.9,0.9,-7,0.9,-2
O=C(c1ccccc1)c1cn(CC(=O)N2CCCc3ccccc32)c2ccccc12,0.9,1,95*,0.9,-1
CCCNC(=O)c1c(N)n(Cc2ccco2)c2nc3ccccc3nc12,0.9,1.1,47,0.6,8
CCNC(=O)NC(=O)C(C)OC(=O)c1c(C)nn(Cc2ccccc2)c1Cl (stereo not given),0.8,0.9,-3,0.9,-1

# Source: PubChem (several laboratories)
